Data on 13 compounds can be found in ChEMBL document CHEMBL4400560, “Discovery and optimization of novel piperazines as potent inhibitors of fatty acid synthase (FASN)” (Bioorg Med Chem Lett, 2019).

As usually defined, the IC50 is the concentration needed to halve the response being measured. The term AUC denotes concentration integrated over time. A word on the Cmax: it is the maximum level reached in the sampled fluid or tissue. A word on the Tmax: it is the time from dosing to the highest level. Broadly, the AUC(0-t) is exposure summed from dosing to a finite time, without extrapolation to infinity. The term bioavailability denotes the share of a dose that reaches the circulation, judged against a reference dose that is usually intravenous.

The test system of data set [1] is PC-3. As to the kind of experiment: Antiproliferative activity against human PC3 cells after 96 hrs by MTT assay. Particulars: PC-3, 96 h. In kind it is functional, cell-based. In a few lines:
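PC3 prostate cancer cells grown in medium with 10% lipid-reduced serum, a condition in which growth depends on de novo lipogenesis, in the presence of inhibitor. Antiproliferative IC50 reported as the mean of at least two separate runs.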
(In general: Tetrazolium dyes change colour on reduction, which living cells bring about.)

Data set [2] has as its target T1, Fatty acid synthase (Homo sapiens, UniProt P49327). As to the kind of experiment: Inhibition of full length recombinant human FASN using acetyl-CoA/malonyl-CoA as substrate preincubated for 60 mins followed by substrate addition and measured after 90 mins in presence of NADPH. In a few lines: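 Full-length recombinant human FASN. CoA released is detected as a fluorescent conjugate with the coumarin maleimide CPM. IC50 is the mean of at least two separate runs.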

Data set [3] can be described thus: Kinetic solubility of compound at pH 7.4. It counts as physicochemical. The settings on record: buffer, read-out: Kinetic_solubility. In a few lines: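 Kinetic solubility measured at pH 7.4.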
Data set [4] is described as follows: Stability in mouse liver S9 fraction after 1 hr. It counts as ADME, subcellular. The settings on record: read-out: Stability.
Data set [5] in a line: Stability in mouse liver microsomes assessed as compound remaining after 30 mins. In kind it is ADME, Microsome. Particulars: read-out: Stability. In outline:
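Mouse liver microsomes, 30-min incubation. Result expressed as percent of parent remaining.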
Background: Liver microsomes are vesicles of endoplasmic reticulum, rich in cytochrome P450 enzymes.

Data set [6] is described as follows: AUC in mouse at mg/kg, po. The arrangement: concentration or dose not given beside the values. It counts as ADME, organism-based. Particulars: in vivo. In outline:
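Mouse oral PK study at 5 mg/kg p.o., with plasma exposure taken as AUC0-8h.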

Data set [7] can be described thus: Stability in mouse hepatocytes after 1 hr. It counts as ADME, cell-based, Hepatocyte. Particulars: read-out: Stability.
Data set [8] deals with T1, Fatty acid synthase. Nature of the data set: Inhibition of FASN in human BT474 cells preincubated for 1 hr followed by [14C]-acetate addition and measured after 4 hrs by scintillation counting assay. It counts as cell-based. In a few lines: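 BT474 breast cancer cells given 14C-acetate, which cellular FASN incorporates via acetyl-CoA into newly made radiolabeled palmitate. IC50 for blocking this incorporation is the mean of at least two separate runs.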

In data set [9] the test system is MV4-11. Nature of the data set: Antitumor activity against human MV4-11 cells xenografted in Harlan nude mouse assessed as tumor growth inhibition at 50 mg/kg, po administered twice daily for 16 days and measured 4 hrs post last dose. In kind it is functional. The settings on record: MV4-11, po, read-out: TGI. In outline:
(§1)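 Mice carrying subcutaneous MV-411 xenografts were randomized at […] tumor size into four groups (n=4). Groups received vehicle (PEG400/ethanol 9:1 v/v) or 5, 25 or 50 mg/kg twice daily. Tumors were taken 4 h after the last dose for malonyl-CoA measurement by LC-MS (one-way ANOVA vs vehicle). Tumor growth inhibition was assessed vs vehicle after 16 days.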
On the technique in general: Xenograft models place foreign cells or tissue in a host animal.

Data set [10] has as its system MV4-11. Nature of the data set: Antitumor activity against human MV4-11 cells xenografted in Harlan nude mouse assessed as tumor growth inhibition at 25 mg/kg, po administered twice daily for 16 days and measured 4 hrs post last dose. It counts as functional. The settings on record: MV4-11, po, read-out: TGI. In a few lines: as §1
Data set [11] is described as follows: Toxicity in Balb/c nude mouse at 5 mg/kg, po administered as single dose. In kind it is organism-based. Particulars: in vivo. In a few lines:
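Female Balb/c nude mice observed for acute toxicity after a single oral 5 mg/kg dose.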

The test system of data set [12] is Mus musculus. Nature of the data set: In vivo inhibition of FASN in Harlan nude mouse xenografted with human MV411 cells assessed as increase in malonyl-CoA levels in tumors administered orally twice daily for 16 days and measured 4 hrs post last dose by LC-MS analysis. It counts as functional, organism-based. In outline: as §1
A short description of data set [13]: Cmax in Balb/c nude mouse at 5 mg/kg, po. It counts as ADME, organism-based. The arrangement: dose 5 mg/kg, route oral. Particulars: in vivo. In outline: (§2)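 Female Balb/c nude mice (n=6) dosed orally at 5 mg/kg in PEG400/ethanol (9:1). Exposure measured over 8 h, giving Tmax, Cmax, AUC0-8h and %F.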
Data set [14] can be described thus: Tmax in Balb/c nude mouse at 5 mg/kg, po. In kind it is ADME, organism-based. Particulars: in vivo. In outline: as §2
The subject of data set [15] is MV4-11. Nature of the data set: Antiproliferative activity against human MV4-11 cells after 96 hrs by CellTiter-Glo reagent-based assay. In kind it is functional, cell-based. Particulars: MV4-11, 96 h. In outline:
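Antiproliferative activity measured in MV-411 cells. IC50 reported as the mean of at least two separate assay runs.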

Data set [16] in a line: Tmax in Sprague-Dawley rat at 5 mg/kg, po. In kind it is ADME, organism-based. Particulars: in vivo. In outline: (§3)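 Male Sprague-Dawley rats (n=3) given a single oral 5 mg/kg dose in PEG400/ethanol (9:1). Plasma followed over 24 h to give Tmax, Cmax, AUC0-24h and oral bioavailability (%F).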
Data set [17] in a line: Cmax in Sprague-Dawley rat at 5 mg/kg, po. In kind it is ADME, organism-based. Further details: dose 5 mg/kg, route oral. Particulars: in vivo. In outline: as §3
A short description of data set [18]: AUC (0 to 24 hrs) in Sprague-Dawley rat at 5 mg/kg, po. The arrangement: dose 5 mg/kg, time < 24 hr, route oral. Particulars: in vivo. It counts as ADME, organism-based. In a few lines: as §3
Data set [19] in a line: Oral bioavailability in Balb/c nude mouse at 5 mg/kg. In kind it is ADME, organism-based. The settings on record: in vivo. In outline: as §2
Data set [20] in a line: AUC (0 to 8 hrs) in Balb/c nude mouse at 5 mg/kg, po. It counts as ADME, organism-based. Further details: time < 8 hr, dose 5 mg/kg, route oral. Particulars: in vivo. In a few lines:
as §2

Data set [21] can be described thus: Oral bioavailability in Sprague-Dawley rat at 5 mg/kg. It counts as ADME, organism-based. The settings on record: in vivo. In outline: as §3

Values after ≈ are worked out from the molar mass of the structure shown. Some results are limits rather than exact numbers.

T1 sequence (P49327 whole entry): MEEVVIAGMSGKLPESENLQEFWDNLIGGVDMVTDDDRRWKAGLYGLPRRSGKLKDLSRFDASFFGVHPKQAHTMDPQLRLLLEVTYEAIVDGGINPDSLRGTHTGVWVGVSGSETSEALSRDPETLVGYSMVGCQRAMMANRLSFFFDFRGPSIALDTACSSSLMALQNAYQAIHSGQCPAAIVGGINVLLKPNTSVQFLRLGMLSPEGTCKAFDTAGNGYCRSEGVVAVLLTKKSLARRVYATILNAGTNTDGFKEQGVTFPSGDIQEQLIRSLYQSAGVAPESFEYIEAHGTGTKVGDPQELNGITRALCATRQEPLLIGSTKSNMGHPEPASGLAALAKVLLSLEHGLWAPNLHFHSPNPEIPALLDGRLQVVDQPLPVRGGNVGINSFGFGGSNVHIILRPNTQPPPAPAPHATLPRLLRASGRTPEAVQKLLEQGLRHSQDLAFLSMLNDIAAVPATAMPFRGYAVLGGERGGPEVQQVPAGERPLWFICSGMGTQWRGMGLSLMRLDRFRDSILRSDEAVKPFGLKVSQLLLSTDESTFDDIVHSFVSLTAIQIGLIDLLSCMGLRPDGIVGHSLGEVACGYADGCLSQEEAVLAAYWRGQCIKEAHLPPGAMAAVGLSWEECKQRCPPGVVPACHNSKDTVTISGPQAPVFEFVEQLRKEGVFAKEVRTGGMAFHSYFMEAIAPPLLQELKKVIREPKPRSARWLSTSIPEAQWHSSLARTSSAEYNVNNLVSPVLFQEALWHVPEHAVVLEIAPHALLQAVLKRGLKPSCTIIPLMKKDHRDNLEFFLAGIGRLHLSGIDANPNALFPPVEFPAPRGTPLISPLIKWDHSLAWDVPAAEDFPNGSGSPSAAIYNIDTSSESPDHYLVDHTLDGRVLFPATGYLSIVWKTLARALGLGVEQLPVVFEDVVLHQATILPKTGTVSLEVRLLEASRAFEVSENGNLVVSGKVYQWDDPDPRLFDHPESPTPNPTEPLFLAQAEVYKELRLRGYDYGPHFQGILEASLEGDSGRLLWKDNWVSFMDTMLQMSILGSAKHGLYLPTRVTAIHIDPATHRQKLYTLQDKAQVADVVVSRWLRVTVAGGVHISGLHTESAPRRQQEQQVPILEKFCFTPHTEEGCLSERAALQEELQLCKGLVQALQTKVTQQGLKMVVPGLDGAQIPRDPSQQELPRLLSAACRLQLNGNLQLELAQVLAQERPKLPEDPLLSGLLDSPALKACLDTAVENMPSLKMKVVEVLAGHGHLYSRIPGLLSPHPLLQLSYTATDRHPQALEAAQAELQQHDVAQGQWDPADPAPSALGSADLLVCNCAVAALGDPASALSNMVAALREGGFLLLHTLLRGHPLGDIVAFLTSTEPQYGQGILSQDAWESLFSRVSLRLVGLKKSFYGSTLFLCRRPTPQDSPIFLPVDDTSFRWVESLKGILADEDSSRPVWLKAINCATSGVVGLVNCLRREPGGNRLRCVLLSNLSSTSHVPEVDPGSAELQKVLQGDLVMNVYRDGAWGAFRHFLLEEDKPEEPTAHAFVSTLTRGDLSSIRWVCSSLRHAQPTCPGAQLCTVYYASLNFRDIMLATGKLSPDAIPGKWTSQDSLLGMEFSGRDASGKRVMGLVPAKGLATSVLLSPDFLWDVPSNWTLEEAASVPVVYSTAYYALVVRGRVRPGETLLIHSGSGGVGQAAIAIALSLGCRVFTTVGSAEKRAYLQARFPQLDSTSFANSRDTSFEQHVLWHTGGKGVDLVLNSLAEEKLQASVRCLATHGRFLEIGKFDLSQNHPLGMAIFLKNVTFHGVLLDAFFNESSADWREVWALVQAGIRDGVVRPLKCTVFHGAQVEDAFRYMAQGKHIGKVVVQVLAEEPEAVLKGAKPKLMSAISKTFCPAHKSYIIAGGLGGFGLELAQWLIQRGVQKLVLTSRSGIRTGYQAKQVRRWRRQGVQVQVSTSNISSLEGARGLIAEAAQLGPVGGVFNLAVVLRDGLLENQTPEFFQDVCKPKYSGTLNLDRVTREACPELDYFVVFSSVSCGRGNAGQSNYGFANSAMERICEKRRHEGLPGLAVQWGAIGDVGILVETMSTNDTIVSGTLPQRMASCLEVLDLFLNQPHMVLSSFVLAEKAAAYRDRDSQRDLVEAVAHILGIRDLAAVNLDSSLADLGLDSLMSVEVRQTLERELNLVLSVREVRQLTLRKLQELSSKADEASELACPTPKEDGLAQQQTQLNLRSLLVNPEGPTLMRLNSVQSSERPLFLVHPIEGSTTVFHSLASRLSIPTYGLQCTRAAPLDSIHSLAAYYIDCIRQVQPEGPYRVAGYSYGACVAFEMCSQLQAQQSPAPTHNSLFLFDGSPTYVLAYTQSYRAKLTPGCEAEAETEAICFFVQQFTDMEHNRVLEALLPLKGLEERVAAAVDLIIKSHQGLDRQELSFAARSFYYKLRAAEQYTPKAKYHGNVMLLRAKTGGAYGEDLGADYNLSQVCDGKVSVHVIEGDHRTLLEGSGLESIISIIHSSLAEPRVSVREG

As to `Cn1ncc2ccc(-c3ccc(C(=O)N4CCN(C(=O)C5(O)CC5)CC4)cc3)cc21`, the IC50 in [1] worked out at 12 nM; in [2], 26 nM. Besides, the solubility kinetic in data set [3] was determined as 79 µM (≈ 32 µg/mL). For the same compound, the remaining at 1 h in [4] amounted to 75%; in data set [7], 77%. Besides, the remaining at 0.5 h in data set [5] was found to be 89%. This compound also showed an AUC in [6] of 9.8 µM·h.

Turning to `Cn1c(-c2ccc(C(=O)N3CCN(C(=O)C4(O)CC4)CC3)cc2)cc2ccccc21`, the values for the IC50 in data set [1], in data set [2] and in data set [8] were 25 nM, 33 nM and 70 nM, respectively. Besides, in data set [3], the solubility kinetic turned out to be 0.3 µM (≈ 0.121 µg/mL). The remaining at 0.5 h in data set [5] was found to be 83%.

As for `O=C(c1ccc(-c2cc(Cl)ccc2F)cc1)N1CCN(C(=O)C2(O)CC2)CC1`, the IC50 was found to be 138 nM in data set [1], 110 nM in data set [2] and 158 nM in data set [8]. In addition, the solubility kinetic in [3] came to 43 µM (≈ 17.3 µg/mL). Besides, the remaining at 0.5 h in data set [5] came to 66%.

On to `Cn1ccc2cc(-c3ccc(C(=O)N4CCN(C(=O)C5(O)CC5)CC4)cc3)ccc21`, for which the IC50 came out at 12 nM in data set [2] and 19 nM in data set [8]. Besides, in [3], the solubility kinetic was 3 µM (≈ 1.21 µg/mL). Further, the remaining at 0.5 h in [5] was determined as 81%.

As to `O=C(c1ccc(-c2cnc3cccnc3c2)cc1)N1CCN(C(=O)C2(O)CC2)CC1`, the concentration for half-maximal inhibition (IC50) in [2] is greater than 5000 nM; in [8] it was greater than 125000 nM. Also, the solubility kinetic in [3] was 95 µM (≈ 38.2 µg/mL). For the same compound, in [5], the remaining at 0.5 h was 89%.

For the compound `O=C(c1ccc(-c2nc3ccc(F)cc3o2)cc1)N1CCN(C(=O)C2(O)CC2)CC1`, the IC50 turned out to be 47 nM in data set [1], 213 nM in data set [2], 26 nM in data set [15] and 90 nM in [8]. In addition, the inhibition in vivo at 50 mg/kg in [9] was found to be 50%. For the same compound, in [10], the inhibition in vivo at 25 mg/kg was found to be 32%. Moreover, the Activity entry in [11] is given as “Non-Toxic”. The inhibition result in [12] is “Dose-dependent effect”. Moreover, the Cmax in [13] worked out at 8.4 µM; in data set [17] it was 33 µM. For the same compound, the Tmax turned out to be 2 h in [14] and 3 h in data set [16]. Also, in data set [3], the solubility kinetic is 39 µM (≈ 16 µg/mL). Besides, the remaining at 1 h worked out at 83% in [4] and 97% in data set [7]. Besides, in data set [5], the remaining at 0.5 h stood at 100%. The compound also showed an AUC in data set [6] of 46 µM·h. In [18], the AUC(0-t) at 24 h amounted to 440 µM·h. Further, the bioavailability in data set [19] was found to be 95%; in data set [21], 84%. Moreover, the AUC(0-t) at 8 h in data set [20] was 46 µM·h.

As for `O=C(c1ccc(-c2nc3cc(Cl)ccc3o2)cc1)N1CCN(C(=O)C2(O)CC2)CC1`, the IC50 in data set [1] was 49 nM; in data set [2], 69 nM; in data set [8], 136 nM. Besides, in [3], the solubility kinetic turned out to be 6 µM (≈ 2.56 µg/mL). Moreover, in [5], the remaining at 0.5 h was found to be 85%.

As for `CC(C)(O)C(=O)N1CCN(C(=O)c2ccc(-c3ccccc3)cc2)CC1`, in data set [2], the IC50 was found to be 35000 nM. Also, the remaining at 0.5 h in data set [5] was found to be 99%.

`O=C(c1ccc(-c2ccccc2)cc1)N1CCN(C(=O)C2CCCC2)CC1`: the IC50 in data set [2] is greater than 50000 nM.

As to `COc1ccc(-c2ccc(C(=O)N3CCN(C(=O)C4(O)CC4)CC3)cc2)c(Cl)c1`, the IC50 in [2] was found to be 3100 nM.

In the case of `O=C(c1ccc(-c2ccc(Cl)cc2F)cc1)N1CCN(C(=O)C2(O)CC2)CC1`, the IC50 amounted to 146 nM in data set [1], 110 nM in data set [2] and 336 nM in data set [8]. The solubility kinetic in [3] was determined as 33 µM (≈ 13.3 µg/mL). Also, the remaining at 1 h was 70% in [4] and 84% in data set [7]. The remaining at 0.5 h in data set [5] was 92%. The compound also displayed an AUC in [6] of 47.6 µM·h.

Take `O=C(c1ccc(-c2ccc3[nH]ccc3c2)cc1)N1CCN(C(=O)C2(O)CC2)CC1`: the IC50 in [1] stood at 4 nM; in data set [2], 16 nM; in [8], 18 nM. Further, the solubility kinetic in data set [3] was 60 µM (≈ 23.4 µg/mL). Moreover, the remaining at 0.5 h in data set [5] was 55%.

In the case of `O=C(c1ccc(-c2ccccc2)cc1)N1CCN(C(=O)C2(O)CC2)CC1`, the IC50 in [2] worked out at 350 nM. Moreover, the remaining at 0.5 h in data set [5] was 95%.
